# Screening results from PubChem BioAssay.
# esBAF inh: inhibitors of esBAF chromatin remodeling in mouse ES cells. Bmi1-luciferase knock-in reporter, 24 h; 100% = twice the neutral-well signal. reporter increase, % at 12.5 µM. hit rate 2% among 350,000; in the data active = activation above about 40%; inconclusive = no clear call, values can overlap the other calls;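 note: 0% = median of the plate's neutral control wells and 100% = double that signal; a rise in the Bmi1 reporter signal indicates esBAF inhibition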
# Wnt act: activators of Wnt/beta-catenin signaling. Wnt/beta-catenin reporter cell assay, activator, plate reader. activation, % at 9.35 µM. hit rate 1.2% among 300,000; in the data active = activation above about 30%, passing the limit was not always enough; inconclusive = no clear call, values can overlap the other calls;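 note: 0% = neutral control wells and 100% = positive control wells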
# MITF act: increases MITF-driven TRPM1 promoter luciferase signal; SK-MEL-5 TRPM1-promoter luciferase, 24 h; % of positive control, neutral wells = 0; hit rate 0.75% among 300,000; AID 588334; activation, % at 12.5 µM;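 active = mean activation of at least 80% with every replicate also reaching 80%; inconclusive = mean reaches 80% but some replicate falls short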;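 note: 0% = neutral control wells and 100% = parthenolide positive control wells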
# HIV Env fusion: HIV envelope-mediated fusion inhibition; AID 651610; HeLa-JRFL Env/CEM21 cell fusion, luciferase; hit rate 1.1% among 360,000; inhibition, % at 12.3 µM;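 active = mean replicate inhibition score of at least 50 and every replicate individually at or above 50; inconclusive = only one of the two criteria met; inactive = mean below 50 and not all replicates reaching 50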;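 note: 0% = plate neutral controls and 100% = maraviroc near 300 nM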
# ERAP1 HTS inh: inhibitors of human ERAP1 aminopeptidase; recombinant ERAP1, Leu-AMC fluorescence, 60 min; inhibition, % at 10.7 µM; hit rate 0.15% among 340,000; AID 652197;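 active = mean replicate inhibition of at least 30%, or all replicates individually reaching that 30% level; inactive = mean below 30% and not every replicate reaching it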;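 note: 0% = neutral control wells and 100% = L-leucinethiol positive control wells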
# Target sequence (Q9NZ08 whole entry, looked up): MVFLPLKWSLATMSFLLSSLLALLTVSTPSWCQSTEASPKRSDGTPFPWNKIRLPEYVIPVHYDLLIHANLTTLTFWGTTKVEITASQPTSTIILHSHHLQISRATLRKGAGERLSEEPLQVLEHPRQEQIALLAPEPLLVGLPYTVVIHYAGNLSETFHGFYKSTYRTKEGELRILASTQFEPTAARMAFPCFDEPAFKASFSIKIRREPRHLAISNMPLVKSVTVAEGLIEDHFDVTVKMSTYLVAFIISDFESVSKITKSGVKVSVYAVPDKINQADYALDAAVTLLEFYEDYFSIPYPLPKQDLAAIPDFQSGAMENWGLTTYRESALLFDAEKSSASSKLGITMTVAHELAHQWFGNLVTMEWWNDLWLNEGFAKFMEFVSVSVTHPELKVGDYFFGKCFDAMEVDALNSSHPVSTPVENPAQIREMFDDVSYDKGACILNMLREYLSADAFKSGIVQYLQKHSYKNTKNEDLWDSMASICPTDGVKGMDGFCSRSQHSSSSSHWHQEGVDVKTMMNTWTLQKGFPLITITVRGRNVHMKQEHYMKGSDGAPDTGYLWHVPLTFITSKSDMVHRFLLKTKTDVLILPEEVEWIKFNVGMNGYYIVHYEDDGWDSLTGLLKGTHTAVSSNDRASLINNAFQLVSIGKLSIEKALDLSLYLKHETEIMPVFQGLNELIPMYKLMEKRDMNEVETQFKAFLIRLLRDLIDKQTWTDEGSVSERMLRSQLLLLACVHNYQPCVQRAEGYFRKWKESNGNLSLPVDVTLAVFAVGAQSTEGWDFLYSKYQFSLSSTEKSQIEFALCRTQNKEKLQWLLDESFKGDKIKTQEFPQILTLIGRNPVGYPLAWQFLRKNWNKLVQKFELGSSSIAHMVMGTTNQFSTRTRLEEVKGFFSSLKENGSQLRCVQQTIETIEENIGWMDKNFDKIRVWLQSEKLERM
# Cneo AK release: causes C. neoformans cell lysis. lysis activity, % at 15 µM. hit rate 0.2% among 360,000. AID 651654. adenylate kinase release luminescence, 4 h; normalised: neutral wells 0, clomiphene wells 100;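 active = mean lysis activity across replicates of at least 80%, whatever share of replicates individually reach that level; inactive = mean lysis activity below 80%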
#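 Material – log-phase Cryptococcus neoformans yeast cells · Input – 5 × 10^6 yeast cells/mL · Medium – fresh YPD growth medium · Doses – single compound concentration per well · Timing – static 4 h at 37 °C with compound, 1 h detection · Detection – adenylate kinase release luminescence · Read-out – signal increase indicating cell lysis · Control set – Clomiphene as positive lysis control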
# Active calls of the source: *; ? = inconclusive; . = no result given; [ ] = another dose, or the depositor's remark. Shown are actives, neighbours in structure and some others; about 3.5% of the full set was active somewhere.
SMILES,esBAF inh,Wnt act,MITF act,HIV Env fusion,ERAP1 HTS inh,Cneo AK release
CO[C@H]1CN(C)C(=O)c2cc(NC(=O)C3CC3)ccc2OC[C@@H](C)N(CC2CCCC2)C[C@@H]1C,-1,.,.,.,0,0
CCc1ccc(CNc2ccc3c(c2)ncn3C)cc1,.,?,71,.,3,.
CC[C@]1(C(=O)OC)[C@H]2C(=O)N(Cc3ccccc3)C(=O)[C@H]2[C@H]2CN=C(SCC(=O)c3ccccc3)N21,1,1,-4,72*,4,-1
O=C(C[C@@H]1CC[C@@H](NC(=O)c2ccc(F)cc2)[C@@H](CO)O1)NCc1ccncn1,-1,.,.,.,0,-3
O=C(O)COc1ccc2occ(C(=O)c3ccccc3)c2c1,0,5,15,.,.,-1
Cc1ccc(-c2nc3ccc(Cl)cn3c2Cc2cccc(Cl)c2)cc1,50*,46*,.,-141,4,0
COc1ccc(C(=O)NCC(=O)N=Nc2c(O)n(Cc3ccccc3)c3ccccc23)cc1OC,.,2,-7,-4,13,.
C/C=C/c1cnc2c(c1)C(=O)N([C@@H](C)CO)C[C@H](C)[C@H](CN(C)C(=O)C1CCCCC1)O2,-2,.,.,12[16.7 µM],1,0
COc1ccccc1C1=NOC(COC(=O)c2ccc(Br)cc2)C1 (centres undefined),-7,-12,0,-29,-2,1
COc1ccc(-c2csc3ncnc(N4CCN(S(=O)(=O)c5cccs5)CC4)c23)cc1,-3,0,4,15,3,0
Oc1oc(-c2ccccc2)nc1C=NCc1ccccc1,56*,16,103*,-68,.,0
CCCCn1c(N)c(N(CCOC)C(=O)c2cc(-c3ccc(OC)c(OC)c3)nc3ccccc23)c(=O)[nH]c1=O,2,-2,1,-3,37*,0
CCC(=O)Nc1nc(-c2ccccc2)ns1,43*,.,.,-100,.,-3
CCOC(=O)c1sc(NC(=O)c2ccc(Cl)s2)cc1C,62*,25,63,-52,.,6
COc1ccc(OCc2cc(C(=O)NCc3nc(C)cs3)no2)c(Cl)c1,?,14,48,-39,2,-2
CCN1CCN(Cc2c3ccccc3cc3ccccc23)CC1,5,49*,20,4,0,1
CC1(c2ccc(NC(=O)c3ccccc3F)cc2)CC1(Cl)Cl (centres undefined),63*,19,.,-69,.,-4
COc1cccc(-c2csc(N3CCN(C(=O)Nc4ccc(Cl)cc4)CC3)n2)c1,.,0,10,23,.,.
O=[N+]([O-])c1cccc(-c2nc(-c3cccs3)c(-c3cccs3)[nH]2)c1,-7,-1,-15,-84,.,-4
O=C(Nc1ccc(OCc2ccccc2)cc1)c1cccs1,68*,17,.,-52,0,-5
COC(=O)c1ccc(-c2ccc(F)cc2)nc1C,38,28,105*,.,.,1
C[C@H]1CN([C@@H](C)CO)C(=O)Cc2cc(NC(=O)Nc3ccc4c(c3)OCO4)ccc2O[C@H]1CN(C)S(=O)(=O)c1ccccc1,5,.,.,63*[16.7 µM],0,.
COc1cc(NC(=O)c2c(OC)cccc2OC)ccc1NC(=O)c1cc2ccccc2o1,?,2,93*,-86,0,4
O=C(O)C[C@H]1C[C@H]2c3cc(NC(=O)c4ccc5c(c4)OCO5)ccc3O[C@H]2[C@H](CO)O1,-1,.,.,-10[16.7 µM],-3,1
Cn1c(-c2ccc(Cl)cc2)ccc(C#N)c1=O,.,.,.,75*,.,.
SMILES,esBAF inh,Wnt act,MITF act,HIV Env fusion,ERAP1 HTS inh,Cneo AK release
CO[C@H]1CN(C)C(=O)c2cc(NC(=O)Nc3ccccc3)ccc2OC[C@@H](C)N(C(=O)CC2CC2)C[C@@H]1C,-4,.,.,3[16.7 µM],.,2
O=C(N/N=C/c1cccc(Cl)c1Cl)Nc1ccccc1,50*,-2,40,.,0,-2
COc1ccc(CN(C)C[C@H]2Oc3ccc(NC(=O)C4CCCCC4)cc3CC(=O)N([C@H](C)CO)C[C@@H]2C)cc1,5,.,.,3[16.7 µM],-2,-4
C[C@@H]1CN([C@@H](C)CO)C(=O)c2cccc(NC(=O)NC3CCCCC3)c2O[C@@H]1CN(C)C(=O)Nc1ccc(F)cc1,6,.,.,5[16.7 µM],0,6
CC(C)NC(=O)N(C)C[C@H]1OCCCC[C@@H](C)Oc2ccc(NS(=O)(=O)c3ccccc3)cc2C(=O)N([C@H](C)CO)C[C@@H]1C,-4,.,.,-10[16.7 µM],2,1
CCOC(=O)N=Nc1c2ccccc2c2nc3no[nH]c3nc12,.,-1,-103,76*,5,1
CC(=O)Nc1cccc(C(=O)OCC(=O)c2ccccc2Cl)c1,.,47*,52,-73,-1,.
Cc1ccc(C(=O)Nc2sc3c(c2C(=O)O)CCC(C)C3)o1 (centres undefined),49*,11,37,20,3,2
O=C(C[C@@H]1C[C@@H]2c3cc(NC(=O)Nc4ccccc4)ccc3O[C@@H]2[C@@H](CO)O1)NCc1ccccc1,2,.,.,59*[16.7 µM],-5,0
Cc1ccccc1Cn1c(C(=O)OC(C)C)cc2c1ccn2C,-37,-1,.,54*,.,3
C[C@H](CO)N1C[C@H](C)[C@H](CN(C)C(=O)Nc2ccc(F)cc2)Oc2ncccc2C1=O,0,.,.,0[16.7 µM],2,-1
O=c1[nH]c(/C=C/c2ccc(Br)cc2)nc2ccccc12,-2,45*,71,-88,-4,-6
Cc1ccc(NC(=O)CCn2cnc3cc(C)c(C)cc32)cc1,0,-1,9,.,1,0
CCc1ccc(Nc2ncc3c(n2)CC(c2ccc(OC)cc2)CC3=O)cc1 (centres undefined),11,.,.,18,.,0
Cc1[nH]c2ccccc2c(=O)c1CN(C)Cc1ccccc1,57*,2,37,.,-4,-1
O=C(Nc1cccc([N+](=O)[O-])c1)c1ccc2c(c1)OCCO2,.,47*,62,-40,.,-3
COc1ccccc1NC(=O)C[C@H]1CC[C@H]2[C@@H](COc3ccc(NC(C)=O)cc3C(=O)N2C)O1,.,.,.,-6[16.7 µM],0,.
Cc1ccc2c(c1)COc1c3ccc(C(=O)N4CCCCC4)cc3nn1-2,26,21,?,-199,-2,0
O=C(Cc1ccccn1)N[C@@H]1C=C[C@H](CC(=O)N2CCCCC2)O[C@@H]1CO,-2,.,.,0[16.7 µM],-2,0
CCCCS/C(N)=N/N=C/c1ccccc1O,.,.,69,-88,.,.
CCOC(=O)c1c(C)[nH]c(C(=O)OCc2ccccc2)c1C,76*,43*,92*,-256,-1,-3
Clc1ccc(-c2nnc(-c3ccco3)o2)cc1,60*,38*,59,-111,.,-4
